Published values pooled from the literature.
Protocols differ between the studies behind these lines.

Structure (SMILES) | assay | system | conditions | measurement | result
COc1ccc([C@@]23Oc4cc(OC)cc(OC)c4[C@@]24NC(C)=N[C@@]4(O)[C@H](C(=O)N(C)OC)[C@H]3c2ccccc2)cc1 | metabolic stability | rat, liver microsomes |  | microsomal CLint | 12.2 µL/min/mg
COc1ccsc1CNCC[C@@]1(c2ccccn2)CCOC2(CCCC2)C1 |  | human, plasma | intravenous, 1.5 mg, single dose, infusion | clearance | 721 mL/min
C[C@]12CC[C@H]3[C@@H](CCC4=CC(=O)CC[C@@]43C)[C@@H]1CC[C@@H]2O | metabolic stability | Sprague-Dawley rat, hepatocytes | 1 µM | hepatocyte CLint | 240 µL/min/10⁶ cells
Cc1ncc2n1-c1ccc(Cl)cc1C(c1ccccc1F)=NC2 | metabolic stability | Sprague-Dawley rat, hepatocytes | 0.5 µM, pH 7.4 | hepatocyte CLint | 160 µL/min/10⁶ cells
CNC(C)Cc1ccc2nsnc2c1 (stereo not drawn) | metabolic stability | human, liver microsomes | 0.5 µM | microsomal CLint | 13.1 µL/min/mg
Cn1nccc1[C@]1(CNC(=O)c2ccc(F)c(F)c2-c2ccc(C(F)(F)F)cc2)NC(=O)NC1=O | HPLC |  | pH 7.5 | chromatographic logD | 2.3
COc1ccc2c(c1)[C@]13CCCC[C@@H]1[C@H](C2)N(C)CC3 | metabolic stability | Sprague-Dawley rat, hepatocytes | 0.5 µM, pH 7.4 | hepatocyte CLint | 97 µL/min/10⁶ cells
O=C1NC(=O)[C@](CNC(=O)c2cnn(-c3ccccc3)n2)(C2CC2)N1 | HPLC |  | pH 7.5 | chromatographic logD | 1.8
CONC(=O)[C@H]1[C@@H](O)[C@@]2(O)c3c(OC)cc(OC)cc3O[C@@]2(c2ccc(OC)cc2)[C@@H]1c1ccccc1 | metabolic stability | rat, liver microsomes |  | microsomal CLint | 23.8 µL/min/mg
